# Results from different studies.
# Compare with care: the assays were run in different laboratories.
# BACE1: Beta-secretase 1 (BACE1, Homo sapiens, UniProt P56817)
# HLA class I histocompatibility antigen, A alpha chain: HLA class I histocompatibility antigen, A alpha chain (Homo sapiens, UniProt P04439)
SMILES,target,observed,mode,method,measurement,value
C=CCOc1ccc(C(=O)/C=C/c2ccc(OC)cc2)c(OS(=O)(=O)c2ccc(OC)cc2)c1I,BACE1,enzyme activity,inhibitor,fluorescence,IC50,18200 nM
COc1cc(C(F)(F)F)c(OC)cc1C1CCCNC1 (stereo not shown),"5-hydroxytryptamine receptor 2C (Htr2c, Mus musculus, UniProt P34968)",G protein activation,agonist,BRET,EC50,30.9 nM
CCOC(=O)c1ccc(OC(=O)CCCCCN=C(N)N)cc1,"Transmembrane protease serine 6 (Homo sapiens, UniProt Q8IU80)",enzyme activity,inhibitor,,IC50,412 nM
COc1cc2c(cc1OC)CN(CCc1ccc(NC(=O)c3cccc4c(=O)c5cccc(OC)c5[nH]c34)cc1)CC2,"D(2) dopamine receptor (DRD2, Homo sapiens, UniProt P14416)",cell-free assay,,,Ki,943 nM
CSCC[C@H](NC(=O)[C@@H](N)CCCNC(=N)N)C(=O)N[C@@H](Cc1ccccc1)C(=O)NCC(=O)N1CCC[C@H]1C(=O)N[C@H](C(=O)N[C@@H](CCC(N)=O)C(=O)N[C@H](C(=O)N[C@@H](Cc1ccc(O)cc1)C(=O)O)[C@@H](C)O)C(C)C,"HLA class I histocompatibility antigen, A alpha chain",cell-free assay,,,IC50,45 nM
C=CCOc1ccc(C(=O)/C=C/c2cccc(F)c2)c(OS(=O)(=O)c2ccc(F)cc2)c1I,BACE1,enzyme activity,inhibitor,fluorescence,IC50,27800 nM
CSCC[C@H](NC(=O)[C@@H](N)CCCCN)C(=O)N[C@@H](Cc1c[nH]c2ccccc12)C(=O)NCC(=O)N[C@@H](CCCCN)C(=O)N1CCC[C@H]1C(=O)N[C@@H](CCSC)C(=O)N[C@H](C(=O)N[C@@H](Cc1ccccc1)C(=O)O)[C@@H](C)O,"HLA class I histocompatibility antigen, A alpha chain",cell-free assay,,,IC50,213 nM
C=CCOc1ccc(C(=O)/C=C/c2ccc(OC)cc2)c(OS(=O)(=O)c2ccccc2[N+](=O)[O-])c1I,BACE1,enzyme activity,inhibitor,fluorescence,IC50,23900 nM
CCCC[C@H](NC(C)=O)C(=O)N[C@H]1CC(=O)NCCCC[C@@H](C(=O)N2CCC[C@@H]2C(=O)N[C@@H](C(=O)N2CCC[C@@H]2C(N)=O)C(C)C)NC(=O)[C@H](Cc2c[nH]c3ccccc23)NC(=O)[C@H](CCCNC(=N)N)NC(=O)[C@@H](Cc2ccccc2)NC(=O)[C@@H]2CCCN2C1=O,"Melanocortin receptor 3 (MC3R, Homo sapiens, UniProt P41968)",cAMP,agonist,,EC50,> 1000 nM
CC[C@H](C)[C@H](NC(=O)[C@@H](N)CCCNC(=N)N)C(=O)N[C@@H](Cc1ccc(O)cc1)C(=O)NCC(=O)N1CCC[C@H]1C(=O)N1CCC[C@H]1C(=O)N[C@@H](Cc1c[nH]cn1)C(=O)N[C@@H](CCC(N)=O)C(=O)N[C@@H](Cc1ccccc1)C(=O)O,"HLA class I histocompatibility antigen, A alpha chain",cell-free assay,,,IC50,376 nM
